Active and inactive are the calls of the source. No cut-off for these calls is given here.
Tests used:
[1] = biological target: T1, Integrin alpha-5/beta-1 (Homo sapiens, UniProt P05556+P08648); assay: Inhibition of fibronectin binding to alpha5beta1 isolated from human K562 cells incubated for 1 hr by […] competitive solid-phase binding assay; assay type: tissue-based
Outline: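 Plates coated overnight at 4 °C in carbonate buffer pH 9.6 with fibronectin 0.5 µg/mL (αvβ3, αvβ6, α5β1), fibrinogen 10 µg/mL (αIIbβ3, αvβ5) or ICAM-1 (αLβ2). Blocked 1 h in buffer containing Ca/Mg/Mn 1 mM each and 1% BSA. Purified integrin (3–10 µg/mL) incubated with compound (10⁻⁴–10⁻¹⁰ M) 1 h at room temperature. Bound integrin detected with primary antibody then AlexaFluor488 secondary, Ex485/Em535. Duplicate, at least three repeats.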

[2] = test system: SK-MEL-24; assay: Toxicity in human SK-MEL-24 cells assessed as induction of cell necrosis and/or apoptosis incubated for 3 hrs by annexin V-PE and 7-AAD staining based by flow cytometry; settings: sk-mel-24, 3 h
Outline: (§1)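 After 3 h incubation, cells resuspended in complete medium and stained with annexin V-PE/7-AAD reagent for 20 min at room temperature in the dark. Flow cytometry sorted cells into viable, early apoptotic and late apoptotic/necrotic populations.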

[3] = test system: MCF7; assay: Toxicity in human MCF7 cells assessed as induction of cell necrosis and/or apoptosis incubated for 3 hrs by annexin V-PE and 7-AAD staining based by flow cytometry; settings: mcf7, 3 h; outline: as §1
[4] = test system: HT-29; assay: Toxicity in human HT-29 cells assessed as induction of cell necrosis and/or apoptosis incubated for 3 hrs by annexin V-PE and 7-AAD staining based by flow cytometry; settings: ht-29, 3 h; outline: as §1
[5] = test system: K562; assay: Toxicity in human K562 cells assessed as induction of cell necrosis and/or apoptosis incubated for 3 hrs by annexin V-PE and 7-AAD staining based by flow cytometry; settings: k562, 3 h; outline: as §1
[6] = test system: HEL; assay: Toxicity in human HEL cells assessed as induction of cell necrosis and/or apoptosis incubated for 3 hrs by annexin V-PE and 7-AAD staining based by flow cytometry; outline: as §1
[7] = biological target: T2, Integrin alpha-V/beta-3 (Homo sapiens, UniProt P05106+P06756); assay: Agonist activity at alphaVbeta3 in human SK-MEL-24 cells assessed as increase in cell adhesion to fibronectin pre-incubated for 30 mins before fibronectin and further incubated for 1 hr by nitrophenyl-N-acetyl-beta-D-glucosaminide substrate based chromogenic assay
Outline: (§2)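 Compound or methanol vehicle pre-incubated with cells for 30 min at room temperature. Cells then plated on wells coated overnight at 4 °C with fibronectin 10 µg/mL (SK-MEL-24, K562, HT-29) or fibrinogen 10 µg/mL (MCF7, HEL). Seeding was 50,000 cells/well, or 100000 for HEL. Adhesion ran 1 h at room temperature. Wells washed with 1% BSA/PBS. Adherent cells read by hexosaminidase substrate, absorbance 405 nm. Quadruplicate, at least three repeats.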

[8] = biological target: T3, Integrin alpha-V/beta-5 (Homo sapiens, UniProt P06756+P18084); assay: Agonist activity at alphaVbeta5 in human MCF7 cells assessed as increase in cell adhesion to fibrinogen pre-incubated for 30 mins before fibrinogen and further incubated for 1 hr by nitrophenyl-N-acetyl-beta-D-glucosaminide substrate based chromogenic assay; outline: as §2
[9] = biological target: T4, Integrin alpha-V/beta-6 (Homo sapiens, UniProt P06756+P18564); assay: Antagonist activity at alphaVbeta6 in human HT-29 cells assessed as reduction in cell adhesion to fibronectin pre-incubated for 30 mins before fibronectin and further incubated for 1 hr by nitrophenyl-N-acetyl-beta-D-glucosaminide substrate based chromogenic assay
Outline: as §2, with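 “BSA/PBS.” for “BSA/PBS. Adherent cells read by hexosaminidase substrate, absorbance 405 nm.”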

[10] = biological target: T1, Integrin alpha-5/beta-1; assay: Agonist activity at alpha5beta1 in human K562 cells assessed as increase in cell adhesion to fibronectin pre-incubated for 30 mins before fibronectin and further incubated for 1 hr by nitrophenyl-N-acetyl-beta-D-glucosaminide substrate based chromogenic assay; outline: as §2
[11] = biological target: T5, Integrin alpha-IIb/beta-3 (Homo sapiens, UniProt P05106+P08514); assay: Agonist activity at alpha2bbeta3 in human HEL cells assessed as increase in cell adhesion to fibrinogen pre-incubated for 30 mins before fibrinogen and further incubated for 1 hr by nitrophenyl-N-acetyl-beta-D-glucosaminide substrate based chromogenic assay
Outline: as §2, with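 “BSA/PBS.” for “BSA/PBS. Adherent cells read by hexosaminidase substrate, absorbance 405 nm.”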

[12] = biological target: T5, Integrin alpha-IIb/beta-3; assay: Antagonist activity at alpha2bbeta3 in human HEL cells assessed as reduction in cell adhesion to fibrinogen pre-incubated for 30 mins before fibrinogen and further incubated for 1 hr by nitrophenyl-N-acetyl-beta-D-glucosaminide substrate based chromogenic assay
Outline: as §2, with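 “BSA/PBS.” for “BSA/PBS. Adherent cells read by hexosaminidase substrate, absorbance 405 nm.”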

[13] = biological target: T6, Integrin alpha-4/beta-1 (Homo sapiens, UniProt P05556+P13612); assay: Antagonist activity at alpha4beta1 in human Jurkat E6.1 cells assessed as reduction in cell adhesion to VCAM1 pre-incubated for 30 mins before VCAM1 and further incubated for 30 mins by […]; assay type: cell-based
[14] = biological target: T7, Integrin alpha-L/beta-2 (LFA-1) (Homo sapiens, UniProt P05107+P20701); assay: Agonist activity at alphaLbeta2 in human Jurkat E6.1 cells assessed as increase in cell adhesion to ICAM1 pre-incubated for 30 mins before ICAM1 and further incubated for 30 mins by […]; assay type: cell-based
Outline: (§3)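 Jurkat E6.1 cells labelled with CellTracker green CMFDA (12.5 µM, 30 min, 37 °C), washed, then pre-incubated 30 min at 37 °C with compound or methanol. Plated at 500,000/well on VCAM-1 (α4β1) or ICAM-1 (αLβ2) coated wells (5 µg/mL) for 30 min at 37 °C. Cells lysed in 0.5% Triton X-100; fluorescence read Ex485/Em535. Quadruplicate, at least three repeats.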

[15] = biological target: T7, Integrin alpha-L/beta-2 (LFA-1); assay: Antagonist activity at alphaLbeta2 in human Jurkat E6.1 cells assessed as reduction in cell adhesion to ICAM1 pre-incubated for 30 mins before ICAM1 and further incubated for 30 mins by […]; assay type: cell-based; outline: as §3
[16] = biological target: T2, Integrin alpha-V/beta-3; assay: Inhibition of fibronectin binding to human recombinant alphaVbeta3 expressed in HEK293 cells incubated for 1 hr by […] competitive solid-phase binding assay; assay type: cell-based
[17] = biological target: T3, Integrin alpha-V/beta-5; assay: Inhibition of fibrinogen binding to alphaVbeta5 isolated form human mCf7 cells incubated for 1 hr by […] competitive solid-phase binding assay
[18] = biological target: T4, Integrin alpha-V/beta-6; assay: Inhibition of fibronectin binding to alphaVbeta6 isolated form human HT-29 cells incubated for 1 hr by […] competitive solid-phase binding assay; assay type: tissue-based
[19] = biological target: T6, Integrin alpha-4/beta-1; assay: Inhibition of fibronectin binding to […] isolated from human Jurkat E6.1 cells incubated for 1 hr by scintillation-proximity assay based competitive solid-phase binding assay; assay type: tissue-based
[20] = biological target: T1, Integrin alpha-5/beta-1; assay: Agonist activity at alpha5beta1 in human K562 cells assessed as increase in cell adhesion to fibronectin pre-incubated for 30 mins and further incubated for 1 hr by nitrophenyl-N-acetyl-beta-D-glucosaminide substrate based chromogenic assay; settings: filed as agonist, time 90.0 min; outline: as §2
[21] = biological target: T1, Integrin alpha-5/beta-1; assay: (§4) Agonist activity at alpha5beta1 in human K562 cells assessed as increase in cell adhesion to fibronectin at 10 ug/ml pre-incubated for 30 mins and further incubated for 1 hr in presence of integrin antagonist c(-RGDfV) by nitrophenyl-N-acetyl-beta-D-glucosaminide substrate based chromogenic assay; settings: dose 10.0 µg/ml, time 90.0 min
Outline: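 Agonist-coated wells (10 µg/mL in methanol). Cells pre-treated 10 min before plating with neutralizing anti-α5, anti-αv or anti-α4 antibody (10 µg/mL), or pre-incubated with c(-RGDfV) (1 µM). K562 plated at 50,000/well and Jurkat E6.1 at 500,000/well. Adhesion quantified as in the standard assay.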

[22] = biological target: T1, Integrin alpha-5/beta-1; assay: as §4, with “pre-incubated for 30 mins” left out, “of neutralizing antibody against the alpha5” for “of”, “subunit” for “antagonist c(-RGDfV)”; settings: dose 10.0 µg/ml, time 90.0 min
[23] = biological target: T5, Integrin alpha-IIb/beta-3; assay: Agonist activity at alpha2bbeta3 in human K562 cells assessed as increase in cell adhesion to fibrinogen pre-incubated for 30 mins and further incubated for 1 hr in presence of alpha2bbeta3 antagonist Tirofiban by nitrophenyl-N-acetyl-beta-D-glucosaminide substrate based chromogenic assay; settings: filed as agonist, time 90.0 min
[24] = biological target: T1, Integrin alpha-5/beta-1; assay: Agonist activity at alpha5beta1 in human K562 cells assessed as assessed as increase in ERK1/2 phosphorylation at 1 to 100 nM by Western blot analysis; assay type: cell-based; settings: filed as agonist, dose 1-100 nM
[25] = biological target: T6, Integrin alpha-4/beta-1; assay: Antagonist activity at alpha4beta1 in human Jurkat E6.1 cells assessed as reduction in VCAM-1 induced ERK1/2 phosphorylation at 1 to 100 nM by Western blot analysis; assay type: cell-based; settings: filed as antagonist, dose 1-100 nM

## Cc1ccccc1NC(=O)N1C(=O)CC1CC(=O)NCCC(=O)O (stereo not given)
[1]
  IC50: 36 nM
[2]
  Activity: Non-Toxic
[3]
  Activity: Non-Toxic
[4]
  Activity: Non-Toxic
[5]
  Activity: Non-Toxic
[6]
  Activity: Non-Toxic
[7]
  EC50: 187 nM
[8]
  EC50: 670 nM
[9]
  IC50: 44.4 nM
[10]
  EC50: 49 nM
[11]
  EC50: > 5000 nM
[12]
  IC50: > 5000 nM
[13]
  IC50: 17.4 nM
[14]
  EC50: > 5000 nM
[15]
  IC50: > 5000 nM
[16]
  IC50: 116 nM
[17]
  IC50: 634 nM
[18]
  IC50: 23.4 nM
[19]
  IC50: 12.4 nM
[20]
  Activity: Dose-dependent effect
[21]
  Activity: inactive
[22]
  Activity: inactive
[23]
  Activity: Active
[24]
  Activity: Dose-dependent effect
[25]
  Activity: Dose-dependent effect

Source: ChEMBL document CHEMBL4680084, “New β-Lactam Derivatives Modulate Cell Adhesion and Signaling Mediated by RGD-Binding and Leukocyte Integrins” (J Med Chem, 2016)
